Most compounds without a hit are left out; they make up all but 7.9% or so of the library.
SF1 activator = activators of human SF-1, primary screen, cell-based, CHO-K1, Gal4-SF-1 LBD, luciferase luminescence. CHO-K1 Gal4-SF-1 LBD luciferase reporter; % increase over DMSO SF-1-specific signal. 65,000 compounds, 1.9% hits. AID 522, 2006. activation, % at 10 µM;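 active = activation above the mean activation of all tested compounds plus 3 SD, cut at about 50% in these data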
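Test system: CHO-K1 cells with Gal4–hSF-1 LBD chimera plus Gal4-driven luciferase; Input: 4,000 cells/well; Compound: 10 µM only; Times: 20 h compound treatment, 37 °C; Measured by: steady-glow luciferase luminescence, read after 15 min reagent incubation; Measure: percent activation versus DMSO; Control set: DMSO and mock-transfected background; Replicates: one test per compound.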
HEK293 NFkB inh = inhibitors of PMA/ionomycin-induced NF-kB reporter, primary screen, antigen receptor NF-kB inhibitor project, cell-based, HEK-293 luciferase reporter, luminescence; AID 465, 2006; HEK-293 NF-kB luciferase reporter; 62,000 compounds, 0.21% hits; inhibition, % at 3 µM;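 active = inhibition above the mean of all tested compounds plus 3 SD, cut at about 40% in these data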;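 also: 0% = stimulated DMSO wells and 100% = 10 µM reference inhibitor 5653914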
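Reagent: PMA plus ionomycin mix as NF-kB-activating stimulus. Assay system: NF-kB luciferase reporter HEK-293 cells. Technique: luminescence from luciferase substrate reagent. Incubation: 1 h compound pre-incubation, 16 h PMA/ionomycin at 37 °C. Benchmarks: DMSO only as uninhibited control, 10 µM reference inhibitor as full inhibition. Repeats: tested once.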
RORA act = activators of orphan receptor RORA, primary screen, cell-based, luminescence. Nuclear receptor ROR-alpha (Homo sapiens), P35398. CHO-K1 Gal4-RORA LBD luciferase reporter; percent increase over mock-subtracted basal signal. activation, % at 10 µM. 65,000 compounds, 1.5% hits. AID 560, 2006;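 active = activation above the mean of all tested compounds plus 3 SD, cut at about 49% in these data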;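 also: 0% = DMSO-treated RORA cells and 100% = added signal equal to DMSO minus mock-transfected cells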
D1 allo mod = D1 CRE-luciferase signal change, two-sided – cell-based, HEK293 D1, dopamine EC30, D1 allosteric modulator project, primary screen. D(1A) dopamine receptor (Homo sapiens), P21728. dopamine EC30 potentiation; actives deviate in either direction. B-score at 10 µM. 58,000 compounds, 5.9% hits. AID 641, 2007;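 active = luminescence count or its row- and column-corrected plate score outside the 99.7% band of the plate's sample wells, on either side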
JNK3 blocker = JNK3 kinase activity inhibitors, primary screen, biochemical, human, purified enzyme; inhibition, % at 8 µM; Mitogen-activated protein kinase 10 (Homo sapiens), P53779; HTS; 60,000 compounds, 0.61% hits; AID 746, 2007; in the data active = inhibition above about 17%;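 also: 0% = DMSO and 100% = reference inhibitor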
Target sequence (P53779 whole entry, looked up): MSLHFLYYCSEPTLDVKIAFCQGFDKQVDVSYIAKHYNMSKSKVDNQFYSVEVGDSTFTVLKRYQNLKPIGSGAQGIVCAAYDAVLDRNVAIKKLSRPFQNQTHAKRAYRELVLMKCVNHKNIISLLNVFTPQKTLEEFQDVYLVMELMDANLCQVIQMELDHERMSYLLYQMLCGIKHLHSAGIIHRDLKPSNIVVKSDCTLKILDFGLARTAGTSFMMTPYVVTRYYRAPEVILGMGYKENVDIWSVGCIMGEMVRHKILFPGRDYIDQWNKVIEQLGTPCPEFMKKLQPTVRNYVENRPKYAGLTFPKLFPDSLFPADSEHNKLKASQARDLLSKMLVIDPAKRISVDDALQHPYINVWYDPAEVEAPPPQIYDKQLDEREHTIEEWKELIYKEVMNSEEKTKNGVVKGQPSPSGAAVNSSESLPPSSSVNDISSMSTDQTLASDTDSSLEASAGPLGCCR
D1 PAM confirm = D1 receptor positive allosteric modulators, retest, confirmation, cell-based, HEK293 D1, CRE-luciferase, duplicate. shares compounds with D1 allo mod. dopamine EC30 potentiation; stronger effect = higher value. 2,200 compounds, 88% hits. luminescence at 10 µM;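 active = luminescence in either of two replicates above the same-plate mean plus 3 SD of the low-dose dopamine control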
D1 ag no DA = D1 receptor agonism without dopamine, confirmation, mechanism study for D1 allosteric modulator project, cell-based, HEK293 D1, CRE-luciferase, secondary assay 1. shares compounds with D1 allo mod. luminescence, no dopamine; stronger effect = higher value. luminescence at 10 µM. 1,900 compounds, 0.8% hits. AID 646, 2007; in the data active = luminescence above about 3900
Isoprot counter = isoproterenol response counter-screen activity for D1 modulators. shares compounds with D1 allo mod. HEK293 D1 CRE-luciferase, isoproterenol EC30 counter-screen. calls only at 10 µM. 2,200 compounds, 63% hits. AID 647;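 active = luminescence in either replicate above plate mean of wells with a partly effective reference agonist dose plus 3 SD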;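 also: isoproterenol raises cAMP through native beta-adrenoceptor Gs so signal bypasses D1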
* hit, by the source's call; i = inactive; nt = no result given; + = active, no number.

SMILES	SF1 activator	HEK293 NFkB inh	RORA act	D1 allo mod	JNK3 blocker	D1 PAM confirm	D1 ag no DA	Isoprot counter
CCOC(=O)c1c(N)nn(C(=O)CC)c1-c1ccccc1	-1.5	8.6	4.0	13*	3.4	17424*	1468	+
CC(C(=O)NCc1cccnc1)N1C(=O)c2ccccc2C1=O (stereo not given)	5.3	12.4	12.1	-0.65	nt	nt	nt	nt
Cc1c2c(nc3c(C(=O)NC4CCCC4)cnn13)CCCC2	-8.9	2.6	-11.5	4.97*	nt	11564*	1764	+
Cc1oc(C(=O)Nc2ccc(O)cc2)cc1COc1ccccc1	11.7	16.0	2.8	0.0301	2.1	nt	nt	nt
CCOC(=O)c1cn(-c2ccccc2)nc1-c1cccnc1	-22.8	-3.1	-2.4	22.5*	5.9	27848*	1528	+
Fc1cccc(Cl)c1CSc1nnnn1-c1ccc2c(c1)OCO2	12.8	1.2	5.4	5.79*	1.3	11540*	nt	+
C=CCc1cccc2cc(C(=O)N3CCN(C(=O)c4ccco4)CC3)c(=O)oc12	1.4	-2.3	-7.9	1.23	2.3	nt	nt	nt
CCn1c(Cc2ccc(OC)cc2)nnc1SCC(=O)Nc1nc2ccccc2s1	-14.5	19.8	13.6	-0.191	4.5	nt	nt	nt
CCn1c(=O)c2c(n3cnnc13)-c1ccccc1CC21CCCCC1	21.0	7.0	-6.3	26.1*	-5.9	16572*	1652	+
Cc1cc(Nc2cccc(Cl)c2)n2ncnc2n1	-1.5	23.2	-22.4	1.18	-0.8	nt	nt	nt
OC1CCN(c2c3c(nc4cc(-c5cccc(F)c5)nn24)CCCC3)CC1	-10.9	17.4	7.0	7.43*	nt	17644*	1772	+
COc1ccccc1-c1cc(C(F)(F)F)nc(NCc2ccco2)n1	-17.1	17.3	4.1	nt	nt	nt	nt	nt
O=C(c1ccc(S(=O)(=O)N2CCCC2)cc1)N1CCCc2ccccc21	-8.3	4.3	-8.8	-1.53	-3.0	nt	nt	nt
CCOC(=O)C1=C(C)NC(=O)NC1c1ccc(OC(=O)c2ccco2)c(OC)c1 (stereo not given)	11.9	4.9	-6.5	0.636	2.7	nt	nt	nt
Cc1cccc(NC(=O)Cn2c(=O)n(Cc3ccco3)c(=N)c3c4c(sc32)COC(C)(C)C4)c1	7.7	14.3	5.4	8.94*	-5.8	6860*	1656	+
Cn1c(=O)[nH]c(=O)c2c1nc(Br)n2CCCSc1nc2ccccc2o1	5.0	11.5	17.0	6.72*	-5.8	10016*	1580	+
CCc1nc(SCC(=O)NCCc2ccc(OC)c(OC)c2)c2c(=O)n(C)c(=O)n(C)c2n1	9.6	6.3	-15.7	-0.0358	-5.3	nt	nt	nt
CCn1c(Sc2nc(C)nc3scc(-c4cccs4)c23)n[nH]c1=O	4.9	20.4	-10.1	8.1*	3.3	15492*	1856	+
COC(=O)c1c(-c2cccs2)csc1NC(=O)CN1CCOCC1	0.1	4.6	19.3	28.1*	23.2*	18224*	1740	+
COc1nc(-c2ccccc2)ccc1-c1noc(COc2ccccc2)n1	-11.0	12.5	-10.1	-0.797	-6.8	nt	nt	nt
CCOc1ccc(N2CC(=O)N/C2=N\c2nc(C)cc(C)n2)cc1	-5.3	-2.1	12.0	-0.439	3.4	nt	nt	nt
O=C(Oc1ccc2c(c1)OCO2)c1ccc(F)cc1Cl	27.2	7.1	19.8	0.363	-10.2	nt	nt	nt
Cc1sc2ncnc(Sc3nnc4sc5ccccc5n34)c2c1C	-6.3	5.9	-20.9	0.711	nt	nt	nt	nt
CCNc1nc(C)nc2c1oc1ccccc12	-17.1	5.6	-6.4	9.33*	nt	16376*	nt	+
CCn1cnc2scc(-c3ccccc3)c2c1=O	-0.8	11.3	0.6	14.8*	-6.4	14788*	nt	+
SMILES	SF1 activator	HEK293 NFkB inh	RORA act	D1 allo mod	JNK3 blocker	D1 PAM confirm	D1 ag no DA	Isoprot counter
Cc1cc(C)c(NC(=O)CSc2nc3c(c(=O)n2C)SC(C)C3)c(C)c1 (stereo not given)	-38.4	17.4	-10.4	0.062	-11.0	nt	nt	nt
CCC(CO)NC(=O)c1cccc(S(=O)(=O)N2c3ccccc3CC2C)c1 (stereo not given)	18.7	20.1	20.8	0.747	-2.5	nt	nt	nt
CCCCNC(=O)C1CCCN1C(=O)Nc1cccc(OC)c1 (stereo not given)	-9.4	20.7	-8.1	30.2*	-1.8	4704	1636	i
COc1ccc(Cc2nnc(NC(=O)c3c(-c4ccccc4)noc3C)s2)cc1	-0.3	5.3	-4.7	3.32*	3.6	6196*	1588	i
COc1ccccc1NC(=O)CC1Nc2ccccc2NC1=O (stereo not given)	-6.1	11.1	9.3	3.65*	-6.7	6444*	1504	i
COc1ccc(-c2cc(C(F)(F)F)n3nc(C(=O)N4CCCCC4)cc3n2)cc1	nt	nt	nt	5.72*	nt	8620*	1528	i
Cc1ccc2nc(NC(=O)C3CCCN(S(=O)(=O)c4cccnc4)C3)sc2c1 (stereo not given)	-11.7	1.4	18.2	nt	13.5	nt	nt	nt
CCOc1ncccc1C(=O)NCC1COc2ccccc2O1 (stereo not given)	-6.7	13.6	-8.1	12.6*	9.9	17888*	nt	+
O=c1c2cc(N3CCOCC3)ccc2[nH]c(=S)n1CCCN1CCCCCC1	-4.7	13.3	-11.0	-0.306	nt	nt	nt	nt
COc1ccc(-c2nc(S(=O)(=O)c3ccc(C)cc3)c(N3CCCC3)o2)cc1	-18.3	19.2	-6.0	0.942	3.5	nt	nt	nt
CCC(C)c1cc(S(=O)(=O)N2CCOCC2)ccc1OC (stereo not given)	-5.6	14.4	-11.4	9.49*	0.5	11376*	nt	+
Cc1cc(-n2ccc(=O)[nH]c2=O)nc(-c2ccccc2)n1	0.5	11.4	-2.9	3.83	-12.4	nt	nt	nt
CCn1c(SCC(=O)Nc2nc(-c3ccc(C)cc3)cs2)nnc1-c1ccccc1O	9.6	15.1	4.4	-0.00711	-2.8	nt	nt	nt
CCn1c(=O)c(C(=O)Nc2nc3ccccc3[nH]2)c(O)c2ccccc21	-36.8	20.6	-18.5	-0.651	3.8	nt	nt	nt
COc1ccc(CN(CCN(C)C)c2ccccn2)cc1	-11.2	nt	-12.1	5.24*	3.8	3680	1484	i
COc1cc(CC(=O)N2CCc3ccccc32)cc(OC)c1OC	6.6	2.2	-6.4	-1.47	11.3	nt	nt	nt
